These results are taken from ChEMBL document CHEMBL1121580, “Comparison of biological effects of N-alkylated congeners of beta-phenethylamine derived from 2-aminotetralin, 2-aminoindan, and 6-aminobenzocycloheptene” (1980).

Activity calls are given as the source filed them. No cut-off for these calls is given here.

For experiment [1], the species on record is Mus musculus. Nature of the experiment: (§1) Evaluated for drug-induced inhibition of exploratory activity in mouse. It counts as functional. Details: concentration or dose not given beside the values. In outline:
(§2)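 Male Swiss-Webster mice (20–30 g) were acclimated for several days and tested in groups of three in an activity meter. Dosing was 10 mg/kg ip immediately before cage entry; controls got water on each test day. Counts from the 18 min starting at 6 min were summed as % reduction vs control. Three groups per compound; one-way ANOVA, Scheffé.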

The species named for experiment [2] is Mus musculus. Kind of experiment: Evaluated for analgesic activity and increase in reaction time in mouse by hotplate assay. On the set-up: unit not given beside the values. The class given is functional. The procedure, abridged: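 Male Swiss-Webster mice (20–30 g) got 10 mg/kg ip 10 min before a single exposure to a 55 ± 0.5 °C hot plate. End point was jumping or paw licking. Ten mice per drug, plus 10 saline controls each test day; also run after naloxone 5 mg/kg ip pretreatment. Mean latency (s) ± SEM; grouped Student's t test vs control.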

For experiment [3], the species on record is Rattus norvegicus. Nature of the experiment: Evaluated for induce circling behavior in the rat expressed as rotational behavior (turns/h). It counts as functional. In outline: (§3)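 Used male Sprague-Dawley rats (200–300 g) with unilateral substantia nigra 6-hydroxydopamine lesions. A single 10 mg/kg sc dose was given to four rats at the start of a 1-h automatic recording. Turns/h were recorded with direction (ipsilateral or contralateral); a mean above 100 counted as substantial circling.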

For experiment [4], the species on record is Canis familiaris. Kind of experiment: Evaluated for inhibition of pressor response during carotid occlusion in dog. It counts as functional. The settings on record: Canis lupus familiaris. The procedure, abridged:
(§4)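 Dogs (8–15 kg) under thiopental sodium 15 mg/kg iv, then barbital sodium 200 mg/kg. Pressor response to bilateral carotid occlusion was monitored at least 1 h per dose. Doses changed by 0.48 log interval once responses returned to control. At least five dogs per compound; value is the calculated amount giving 50% inhibition of the pressor response.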

The next experiment is filed under the species Felis catus. Nature of the experiment: Evaluated for inhibition of pressor response during central sciatic nerve stimulation in cat. It counts as functional. In outline: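 In cats under pentobarbital sodium 30 mg/kg intrathoracic, left femoral arterial pressure was recorded. The central stump of the sectioned right sciatic nerve was stimulated at 4 Hz, 5 ms, supramaximal voltage for 30 s (pressor 30–60 mmHg). Compounds were given iv, followed 1 h, doses stepped by 0.48 log unit; at least six cats. Value is the calculated amount giving 50% pressor inhibition.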

For experiment [5], the species on record is Canis familiaris. Kind of experiment: Evaluated for inhibition of pressor response during carotid occlusion in dog. The class given is functional. Particulars: Canis lupus familiaris. In outline:
as §4

Experiment [6] is filed under the species Rattus norvegicus. Nature of the experiment: Evaluated for induce circling behavior in the rat expressed as rotational behavior (turns/h); IA = inactive. The class given is functional, organism-based. The procedure, abridged:
as §3

Experiment [7] is filed under the species Canis familiaris. Nature of the experiment: Evaluated for inhibition of pressor response during carotid occlusion in dog at 0.5; IA = inactive. It counts as functional, organism-based. The settings on record: Canis lupus familiaris.
Experiment [8] concerns Canis familiaris. Nature of the experiment: Evaluated for inhibition of pressor response during carotid occlusion in dog at 0.5 mg/kg; IA = inactive. Particulars: Canis lupus familiaris. Details: dose 0.5 mg/kg. The class given is functional, organism-based.
For experiment [9], the species on record is Mus musculus. Described as §1. It counts as functional. In outline: as §2
The species entered for experiment [10] is Canis familiaris. Nature of the experiment: Evaluated for inhibition of pressor response during carotid occlusion in dog; IA = inactive. It counts as functional, organism-based. Particulars: Canis lupus familiaris. The procedure, abridged: as §4

In the experiment filed under Mus musculus [1], `CCCCN(CCCC)C1Cc2ccccc2C1.Cl` gave a Reduction of 8.4%. Also, the figures for the Activity in the experiment listed under Mus musculus [2] and in the experiment listed under Rattus norvegicus [3] were 11.7 and 2 turns hr-1, respectively.

A word on the ED50: it is the dose at which the effect has come halfway, by size or by number of responders. As to `CCCNC1CCc2ccccc2C1.Cl` (configuration not stated), the 50% effective dose (ED50) turned out to be 3.38 µmol/kg in the experiment listed under Canis familiaris [4] and 0.9 µmol/kg in the experiment listed under Felis catus. The Reduction in the experiment filed under Mus musculus [1] is 79%. Moreover, the Activity stood at 18.9 in the experiment listed under Mus musculus [2] and 804 turns hr-1 in the experiment listed under Rattus norvegicus [3].

Molecule `Cl.NC1Cc2ccccc2C1` came in with a Reduction in the experiment filed under Mus musculus [1] of 76%. The Activity was found to be 35.8 in the experiment filed under Mus musculus [2] and 27 turns hr-1 in the experiment filed under Rattus norvegicus [3].

In the case of `CCNC1CCc2ccccc2C1.Cl` (configuration not stated), the ED50 worked out at 0.52 µmol/kg in the experiment filed under Canis familiaris [5] and 2.3 µmol/kg in the experiment listed under Felis catus. In the experiment listed under Mus musculus [1], this molecule yielded a Reduction of 76.4%. The values for the Activity in the experiment listed under Mus musculus [2] and in the experiment filed under Rattus norvegicus [3] were 29.6 and 508 turns hr-1, respectively.

With `NC1CCCc2ccccc2C1` (configuration not stated), in the experiment filed under Rattus norvegicus [6], the outcome was inactive.

In turn, `CC(C)N(C)C1CCc2ccccc2C1.Cl` (configuration not stated) gave a Reduction in the experiment listed under Mus musculus [1] of 79.7%. The Activity in the experiment listed under Mus musculus [2] is on record as 20.6; in the experiment filed under Rattus norvegicus [3], 16 turns hr-1.

As to `CCCN(CCC)C1CCCc2ccccc2C1` (configuration not stated), the outcome in the experiment filed under Rattus norvegicus [6] was inactive.

`Br.CCCCN(CCCC)C1CCc2ccccc2C1` (configuration not stated) returned a Reduction in the experiment listed under Mus musculus [1] of 0.8%. Further, the figures for the Activity in the experiment filed under Mus musculus [2] and in the experiment filed under Rattus norvegicus [3] were 12 and 4 turns hr-1, respectively.

Take `CC(C)N(C)C1Cc2ccccc2C1.Cl`: the Reduction in the experiment listed under Mus musculus [1] came out at 64%. Further, the Activity was 29.4 in the experiment listed under Mus musculus [2] and 15 turns hr-1 in the experiment listed under Rattus norvegicus [3].

Consider `CN(C)C1CCCc2ccccc2C1` (configuration not stated), for which the ED50 entry in the experiment listed under Canis familiaris [7] is “inactive”.

Take `CCCN(CCC)C1CCc2ccccc2C1.Cl` (configuration not stated): the 50% effective dose (ED50) in the experiment listed under Canis familiaris [4] was determined as 0.22 µmol/kg; in the experiment filed under Felis catus it was 0.09 µmol/kg. The Reduction in the experiment filed under Mus musculus [1] is recorded as 76.5%. Besides, the Activity in the experiment listed under Mus musculus [2] was determined as 29.2; in the experiment filed under Rattus norvegicus [3], 734 turns hr-1.

For `CC(C)NC1CCCc2ccccc2C1` (configuration not stated), the ED50 result with Canis familiaris [8] is “inactive”.

Molecule `CCNC1Cc2ccccc2C1.Cl` displayed a Reduction in the experiment listed under Mus musculus [1] of 73.6%. In addition, the Activity is recorded as 22.1 in the experiment filed under Mus musculus [2] and 17 turns hr-1 in the experiment filed under Rattus norvegicus [3].

For the molecule `CCCCNC1Cc2ccccc2C1.Cl`, in the experiment listed under Mus musculus [1], the Reduction turned out to be 7.1%. Besides, the figures for the Activity in the experiment listed under Mus musculus [2] and in the experiment listed under Rattus norvegicus [3] were 17.7 and 3 turns hr-1, respectively.

As to `CNC1CCc2ccccc2C1.Cl` (configuration not stated), the Reduction in the experiment filed under Mus musculus [9] is 70.2%. Besides, the Activity in the experiment listed under Mus musculus [2] is reported as 16; in the experiment filed under Rattus norvegicus [3], 263 turns hr-1.

The molecule `CC(C)NC1CCc2ccccc2C1.Cl` (configuration not stated) showed an Activity in the experiment listed under Mus musculus [2] of 27.

`CC(C)NC1Cc2ccccc2C1.Cl`: the Reduction in the experiment listed under Mus musculus [1] was determined as 2.8%. The values for the Activity in the experiment listed under Mus musculus [2] and in the experiment filed under Rattus norvegicus [3] were 17.8 and 25 turns hr-1, respectively.

`CN(C)C1CCc2ccccc2C1.Cl` (configuration not stated): the ED50 entry in the experiment filed under Canis familiaris [10] was “inactive”. In addition, in the experiment listed under Mus musculus [1], the Reduction is 88.1%. Also, the Activity in the experiment listed under Mus musculus [2] is 24.2; in the experiment listed under Rattus norvegicus [3] it was 53 turns hr-1. The same molecule displayed a median effective dose (ED50) in the experiment filed under Felis catus of 0.16 µmol/kg.

Molecule `CCN(CC)C1CCc2ccccc2C1.Cl` (configuration not stated) came in with a Reduction in the experiment listed under Mus musculus [1] of 73.4%. For the same molecule, the results for the Activity in the experiment listed under Mus musculus [2] and in the experiment filed under Rattus norvegicus [3] were 33.5 and 501 turns hr-1, respectively. Also, the 50% effective dose (ED50) in the experiment listed under Felis catus worked out at 0.35 µmol/kg.

For the molecule `CCCCNC1CCc2ccccc2C1.Cl` (configuration not stated), the Reduction in the experiment listed under Mus musculus [9] is on record as 20.7%. The Activity in the experiment listed under Mus musculus [2] worked out at 17.6; in the experiment filed under Rattus norvegicus [3], 7 turns hr-1.

Regarding `CCN(CC)C1Cc2ccccc2C1.Cl`, in the experiment filed under Mus musculus [1], the Reduction is 50.6%. Besides, the values for the Activity in the experiment listed under Mus musculus [2] and in the experiment listed under Rattus norvegicus [3] were 33.9 and 304 turns hr-1, respectively. The molecule also yielded an ED50 in the experiment listed under Felis catus of 1.14 µmol/kg.

In the case of `CNC1Cc2ccccc2C1.Cl`, in the experiment filed under Mus musculus [1], the Reduction worked out at 80.3%. Moreover, the Activity amounted to 28.6 in the experiment filed under Mus musculus [2] and 6 turns hr-1 in the experiment filed under Rattus norvegicus [3].

Regarding `Cl.NC1CCc2ccccc2C1` (configuration not stated), the Reduction in the experiment listed under Mus musculus [1] is on record as 55.1%. The Activity in the experiment listed under Mus musculus [2] is listed as 25.6; in the experiment listed under Rattus norvegicus [3] it was 104 turns hr-1.

With `CCCNC1Cc2ccccc2C1.Cl`, the Reduction in the experiment filed under Mus musculus [1] is listed as 21.9%. In addition, the Activity came out at 15 in the experiment filed under Mus musculus [2] and 6 turns hr-1 in the experiment listed under Rattus norvegicus [3].

`CCCN(CCC)C1Cc2ccccc2C1.Cl` had a Reduction in the experiment filed under Mus musculus [1] of 64%. Also, the Activity in the experiment listed under Mus musculus [2] was determined as 22; in the experiment filed under Rattus norvegicus [3] it was 289 turns hr-1. Further, the 50% effective dose (ED50) in the experiment listed under Felis catus was found to be 0.25 µmol/kg.

As for `CN(C)C1Cc2ccccc2C1.Cl`, in the experiment filed under Rattus norvegicus [3], the Activity came out at 23 turns hr-1.
